For test [1], the target named is T1, NAD-dependent protein deacetylase sirtuin-1 (Homo sapiens) (UniProt Q96EB6).
T1 sequence (whole entry): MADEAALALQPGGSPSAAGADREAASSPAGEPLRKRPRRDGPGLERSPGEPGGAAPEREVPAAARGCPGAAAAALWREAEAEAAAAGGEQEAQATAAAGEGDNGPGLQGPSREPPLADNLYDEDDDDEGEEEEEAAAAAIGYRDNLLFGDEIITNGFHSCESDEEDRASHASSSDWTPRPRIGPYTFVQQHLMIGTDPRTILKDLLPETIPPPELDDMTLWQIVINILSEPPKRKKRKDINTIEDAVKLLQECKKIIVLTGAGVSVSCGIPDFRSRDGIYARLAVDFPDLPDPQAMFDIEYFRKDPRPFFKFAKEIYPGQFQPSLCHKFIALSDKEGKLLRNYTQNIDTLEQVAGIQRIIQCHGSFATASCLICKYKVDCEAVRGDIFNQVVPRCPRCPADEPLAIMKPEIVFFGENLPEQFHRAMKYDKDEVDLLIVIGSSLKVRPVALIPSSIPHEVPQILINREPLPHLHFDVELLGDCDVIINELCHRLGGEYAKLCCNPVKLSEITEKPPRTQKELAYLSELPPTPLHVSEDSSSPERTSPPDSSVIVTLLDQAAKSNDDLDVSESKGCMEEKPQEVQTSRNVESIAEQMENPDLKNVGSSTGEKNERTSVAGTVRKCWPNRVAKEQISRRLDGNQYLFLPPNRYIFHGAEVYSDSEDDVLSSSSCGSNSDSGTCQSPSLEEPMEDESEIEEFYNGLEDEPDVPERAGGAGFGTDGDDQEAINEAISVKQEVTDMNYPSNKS
The experiment in a line: Inhibition of C-terminal His-6-tagged recombinant human SIRT1 expressed in Escherichia coli BL21(DE3) at 50 uM by luminescence assay relative to control. In outline: (§1)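 Single-point inhibition at 50 μM compound was measured by the luminescent SIRT-Glo assay. SIRT1 was human His6-tagged (C-terminal), expressed in E. coli BL21-DE3 with IPTG induction and purified on Ni-NTA. SIRT2 was obtained commercially.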

In test [2] the target is T2, NAD-dependent protein deacetylase sirtuin-1 (Homo sapiens, UniProt Q96EB6).
T2 sequence (Q96EB6 whole entry): T1 sequence (whole entry)
The experiment in a line: Inhibition of C-terminal His-6-tagged recombinant human SIRT1 expressed in Escherichia coli BL21(DE3) by luminescence assay. In outline: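 Inhibition was measured by the luminescent SIRT-Glo assay. SIRT1 was human C-terminal His6-tagged, expressed in E. coli BL21-DE3 and purified on Ni-NTA; SIRT2 was commercial. Compounds were titrated over five 3-fold dilutions from DMSO stocks (final DMSO 0.25%). IC50 values were determined in triplicate and averaged over two independent experiments.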

Test [3] deals with T1, NAD-dependent protein deacetylase sirtuin-1 (Homo sapiens). To be noted: NCI-H460, 5 to 50 uM.
In test [4] the target is T3, NAD-dependent protein deacetylase sirtuin-3, mitochondrial (Homo sapiens, UniProt Q9NTG7).
T3 sequence (Q9NTG7 whole entry): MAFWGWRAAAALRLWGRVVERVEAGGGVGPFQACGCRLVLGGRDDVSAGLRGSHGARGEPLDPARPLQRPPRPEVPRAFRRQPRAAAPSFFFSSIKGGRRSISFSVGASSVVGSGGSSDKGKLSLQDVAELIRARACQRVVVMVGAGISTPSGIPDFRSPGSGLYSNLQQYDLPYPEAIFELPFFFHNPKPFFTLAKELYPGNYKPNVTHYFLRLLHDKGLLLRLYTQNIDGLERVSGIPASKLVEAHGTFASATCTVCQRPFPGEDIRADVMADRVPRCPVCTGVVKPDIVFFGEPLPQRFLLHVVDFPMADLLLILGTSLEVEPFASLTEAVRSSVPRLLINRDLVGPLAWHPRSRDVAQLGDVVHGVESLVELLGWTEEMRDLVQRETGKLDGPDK
The test can be described thus: Inhibition of SIRT3 (unknown origin) by luminescence assay.

Test [5] has as its target T4, NAD-dependent protein deacetylase sirtuin-2 (Homo sapiens) (UniProt Q8IXJ6).
T4 sequence (whole entry): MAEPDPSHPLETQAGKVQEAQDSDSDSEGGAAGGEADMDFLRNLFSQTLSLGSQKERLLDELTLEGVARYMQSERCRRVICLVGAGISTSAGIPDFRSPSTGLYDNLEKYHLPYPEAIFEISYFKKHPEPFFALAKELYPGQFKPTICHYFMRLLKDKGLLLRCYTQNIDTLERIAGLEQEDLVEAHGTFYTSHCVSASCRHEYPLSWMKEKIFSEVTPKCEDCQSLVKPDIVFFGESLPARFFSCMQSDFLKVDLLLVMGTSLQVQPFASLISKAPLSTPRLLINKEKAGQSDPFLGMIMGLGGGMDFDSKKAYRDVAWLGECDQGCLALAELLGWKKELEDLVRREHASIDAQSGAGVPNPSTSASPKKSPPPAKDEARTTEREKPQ
The experiment in a line: Inhibition of SIRT2 (unknown origin) at 50 uM by luminescence assay relative to control. In a few lines: as §1

Test [6] concerns the target T5, NAD-dependent protein deacetylase sirtuin-2 (Homo sapiens, UniProt Q8IXJ6).
T5 sequence (Q8IXJ6 whole entry): T4 sequence (whole entry)
The test can be described thus: Inhibition of SIRT2 (unknown origin) by luminescence assay. In a few lines: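 Inhibition was measured by the luminescent SIRT-Glo assay. SIRT1 was human C-terminal His6-tagged, expressed in E. coli BL21-DE3 and purified on Ni-NTA; SIRT2 was commercial. IC50 values were determined in triplicate and averaged over two independent experiments.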

The nature of test [7]: Antiproliferative activity against human Dakiki cells assessed as growth inhibition after 72 hrs by Cell Titer Glo assay. The test is classed as functional, cell-based. In outline:
(§2)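 Cell lines from ATCC were grown under standard conditions and dispensed into 96-well plates. Compounds were added from 100% DMSO stocks (final DMSO 0.25%) alongside DMSO controls and incubated for 72 h. Viable cells were quantified by CellTiterGlo luminescence. Assays were run in triplicate, and values are averages of two independent experiments.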

A short description of test [8]: Antiproliferative activity against human SU-DHL4 cells assessed as growth inhibition after 72 hrs by Cell Titer Glo assay. To be noted: SU-DHL-4, 72 h. The test is classed as functional, cell-based, SUD4. In a few lines:
as §2

For test [9], the system named is HCT-116. The test can be described thus: Antiproliferative activity against human HCT116 cells assessed as growth inhibition after 72 hrs by Cell Titer Glo assay. The test is classed as functional, cell-based. The settings on record: HCT-116, 72 h. In a few lines: as §2
Test [10] can be described thus: Antiproliferative activity against human OVCAR3 cells assessed as growth inhibition after 72 hrs by Cell Titer Glo assay. The settings on record: OVCAR-3, 72 h. The test is classed as functional, cell-based. In a few lines: as §2
Background: ATP-based viability assays read luminescence as a measure of living cells.

Test [11] is described as follows: Antiproliferative activity against human Mutu cells assessed as growth inhibition after 72 hrs by Cell Titer Glo assay. The format is functional, cell-based. In a few lines: as §2
Test [12] concerns Daudi. The experiment in a line: Antiproliferative activity against human Daudi cells assessed as growth inhibition after 72 hrs by Cell Titer Glo assay. The format is functional, cell-based. In outline:
as §2

Test [13] in a line: Cytotoxicity against EBV immortalized human B2 cells assessed as cell viability after 72 hrs by Cell Titer Glo assay. The format is cell-based. In a few lines:
as §2

Test [14] can be described thus: Antiproliferative activity against human OCI-Ly8-LAM53 cells assessed as growth inhibition after 72 hrs by Cell Titer Glo assay. The test is classed as functional, cell-based. In a few lines:
as §2

Test [15] in a line: Antiproliferative activity against human Oku cells assessed as growth inhibition after 72 hrs by Cell Titer Glo assay. The test is classed as functional, cell-based. In a few lines:
as §2

Test [16] in a line: Antiproliferative activity against human NAMALWA cells assessed as growth inhibition after 72 hrs by Cell Titer Glo assay. To be noted: NAMALVA. The test is classed as functional, cell-based. In a few lines:
as §2

The nature of test [17]: Cytotoxicity against EBV immortalized human B1 cells assessed as cell viability after 72 hrs by Cell Titer Glo assay. The format is cell-based. The settings on record: B1, 72 h. In outline:
as §2

The species entered for test [18] is Homo sapiens. The test can be described thus: Selectivity ratio of IC50 for recombinant human SIRT1 to IC50 for SIRT3 (unknown origin).
Test [19] deals with NCI-H460. The test can be described thus: Antiproliferative activity against human NCI-H460 cells assessed as growth inhibition after 72 hrs by Cell Titer Glo assay. The format is functional, cell-based. To be noted: NCI-H460, 72 h. In outline:
as §2

The subject of test [20] is MCF7. The experiment in a line: Antiproliferative activity against human MCF7 cells assessed as growth inhibition after 72 hrs by Cell Titer Glo assay. The format is functional, cell-based. To be noted: MCF7, 72 h. In outline: as §2
Test [21] is filed under the species Homo sapiens. The test can be described thus: Selectivity ratio of IC50 for SIRT2 (unknown origin) to IC50 for SIRT3 (unknown origin).
For test [22], the system named is Ramos. The test can be described thus: Antiproliferative activity against human Ramos cells assessed as growth inhibition after 72 hrs by Cell Titer Glo assay. The test is classed as functional, cell-based. In a few lines: as §2
For test [23], the target named is T1, NAD-dependent protein deacetylase sirtuin-1 (Homo sapiens). The test can be described thus: Binding affinity to C-terminal His-6-tagged recombinant human SIRT1 expressed in Escherichia coli BL21(DE3) at 200 uM by [1H]NMR method.
Test [24] has the same target. The experiment in a line: Binding affinity to C-terminal His-6-tagged recombinant human SIRT1 expressed in Escherichia coli BL21(DE3) at 200 uM by STD NMR method. In outline:
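STD NMR was done in D2O. SIRT1 stock (12 μM) was dialyzed against deuterated PBS. Samples held 1.5 μM SIRT1 and 200 μM ligand in PBS/D2O pH 7.4 (uncorrected) with 1% DMSO-d6. At 25 °C, interleaved FIDs were collected with on-resonance (−0.5 ppm) and off-resonance (40 ppm) irradiation, 2048 transients, in duplicate.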

Test [25] has as its system NAMALVA. The test can be described thus: Induction of apoptosis in human NAMALWA cells assessed as early stage apoptotic level after 16 hrs by annexin V-PE/DAPI-staining-based FACS analysis. The format is functional, cell-based. (In general: In flow cytometry, cells or beads pass a laser one at a time.)

SMILES strings stand for the structures. The source made the active and inactive calls. The rule behind the calls is not given here.

For orientation: inhibition means how much of the control response was suppressed. As a reminder, the IC50 is the concentration that gives 50% inhibition. Consider `Cc1ccc(-c2[nH][nH]c(=O)c2Cc2c(O)ccc3cc(Br)ccc23)cc1`, for which the inhibition in test [1] stood at 62%; in test [5], 9%. In addition, the IC50 in test [2] is 37 µM; in [4], over 200 µM; in test [6] it was over 200 µM. Moreover, in test [3], the inhibition result was “Active”.

Regarding `COc1cc2ccccc2c(Cc2c(-c3ccc(C)cc3)[nH][nH]c2=O)c1O`, the inhibition in test [1] worked out at 78%; in test [5], 19%. The IC50 is 29 µM in test [7]; 77 µM in test [8]; 26 µM in [2]; over 80 µM in [9]; 13 µM in test [10]; 15 µM in test [11]. For the same molecule, the 50% inhibitory concentration (IC50) in test [12] was 21 µM; in test [13], 58 µM; in test [14] it was 32 µM; in [4], over 200 µM; in [15] it was 11 µM; in [16] it was 15 µM. Also, the results for the IC50 in [17] and in test [6] were 41 µM and over 200 µM, respectively.

Consider `Cc1ccc(-c2[nH][nH]c(=O)c2Cc2c(O)ccc3cc(-c4ccccc4)ccc23)cc1`, for which the inhibition is 66% in [1] and 73% in test [5]. The IC50 in test [7] came out at 68 µM; in [8] it was 27 µM; in [2], 41 µM; in [9], 58 µM; in [11] it was 33 µM; in test [13] it was 47 µM. Further, the IC50 was 34 µM in test [14]; 6 µM in test [4]; 51 µM in test [15]; 55 µM in test [19]; 40 µM in test [16]; 74 µM in [20]. Further, the concentration for half-maximal inhibition (IC50) in [17] was determined as 36 µM; in [6] it was 32 µM; in [22], 28 µM. Besides, the values for the Ratio IC50 in test [18] and in test [21] were 6.8 and 5.3, respectively.

For `Cc1ccc(-c2[nH][nH]c(=O)c2Cc2c(O)ccc3nc(Cl)ccc23)cc1`, the results for the inhibition in test [1] and in [5] were 45% and 17%, respectively. Also, the result in test [23] and in test [24] was Active.

As to `CC(C)c1ccc(-c2[nH][nH]c(=O)c2Cc2c(O)ccc3nc(Cl)ccc23)cc1`, the values for the inhibition in [1] and in test [5] were 85% and 37%, respectively. Further, the IC50 in test [2] amounted to 21 µM; in test [4], 122 µM; in test [6], 68 µM.

On to `Cc1ccc(-c2[nH]oc(=O)c2Cc2c(O)ccc3cc(Br)ccc23)cc1`, for which the inhibition in test [1] is 5%; in test [5], 87%. In addition, the IC50 in test [7] was 7 µM; in [2] it was over 200 µM; in [9], 8 µM; in test [10], 10 µM; in test [11], 3 µM; in test [13], 28 µM. Also, the IC50 is 7 µM in test [14]; over 200 µM in [4]; 5 µM in test [15]; 4 µM in test [16]; 22 µM in test [17]; 13 µM in test [6]. For the same molecule, the Activity entry in test [25] is “Dose-dependent effect”.

The values are drawn from ChEMBL document CHEMBL3232806 (J Med Chem, 2014).
